Only some compounds are listed: those with a hit (about 2.3% of all), similar ones and a draw of the others.
TRPC6 activator: mouse TRPC6 channel activation; Q61143; HEK293-TRPC6 membrane potential dye fluorescence; hits give high values; B-score at 10 µM; actives 0.13% (n = 310,000); AID 2550;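 active means B-score of the integrated fluorescence ratio above library mean plus 3 SD, and starting fluorescence ratio within library mean plus 5 SD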;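 further: higher score means more depolarization so channel activation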
Target sequence (Q61143 whole entry, looked up): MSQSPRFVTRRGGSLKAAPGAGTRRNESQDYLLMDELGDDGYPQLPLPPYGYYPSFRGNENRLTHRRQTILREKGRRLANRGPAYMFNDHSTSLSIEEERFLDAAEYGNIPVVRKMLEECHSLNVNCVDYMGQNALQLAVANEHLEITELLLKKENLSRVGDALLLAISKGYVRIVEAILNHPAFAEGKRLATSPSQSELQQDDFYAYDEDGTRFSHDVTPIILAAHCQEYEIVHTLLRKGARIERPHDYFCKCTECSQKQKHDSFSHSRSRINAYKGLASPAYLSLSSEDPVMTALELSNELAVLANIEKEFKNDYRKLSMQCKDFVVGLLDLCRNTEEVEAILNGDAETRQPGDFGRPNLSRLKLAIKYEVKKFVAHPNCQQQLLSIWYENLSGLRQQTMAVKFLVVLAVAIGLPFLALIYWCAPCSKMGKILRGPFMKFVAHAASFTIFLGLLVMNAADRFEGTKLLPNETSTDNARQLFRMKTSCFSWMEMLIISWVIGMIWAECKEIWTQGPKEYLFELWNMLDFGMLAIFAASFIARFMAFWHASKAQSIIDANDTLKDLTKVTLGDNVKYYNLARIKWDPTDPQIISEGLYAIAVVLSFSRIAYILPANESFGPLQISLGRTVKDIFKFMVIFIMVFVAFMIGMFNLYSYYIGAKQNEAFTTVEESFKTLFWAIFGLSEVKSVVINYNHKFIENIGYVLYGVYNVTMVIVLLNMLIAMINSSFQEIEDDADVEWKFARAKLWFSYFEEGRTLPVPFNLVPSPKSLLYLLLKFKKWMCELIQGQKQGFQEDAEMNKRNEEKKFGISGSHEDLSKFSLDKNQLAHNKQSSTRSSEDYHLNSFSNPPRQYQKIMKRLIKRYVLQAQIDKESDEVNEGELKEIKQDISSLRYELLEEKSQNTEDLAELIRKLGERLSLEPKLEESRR
TRPC4 inh: inhibitors of mouse TRPC4 channel; Q9QUQ5; HEK293 TRPC4beta/mu-opioid, DAMGO-evoked Fluo4 calcium flux; hits give low values; B-score at 10 µM; actives 0.39% (n = 300,000);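 active means B-score over 3 SD under the library average, no early fluorescence shift, positive overall ratio signal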
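Assay system: HEK293 cells with stable TRPC4beta plus mu-opioid receptor expression. Dosing: single dose. Measured by: Fluo4 Ca2+ flux fluorescence. Also added: DAMGO in two steps, submaximal then maximal. Read-out: B score from integrated Fluo4 fluorescence ratio.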
TRPC4 potent: allosteric potentiators of mouse TRPC4 channel | AID 2227 | B-score at 10 µM | actives 0.42% (n = 310,000) | Q9QUQ5 | HEK293 TRPC4beta/mu-opioid, DAMGO EC20, Fluo-4 Ca2+ flux; hits give high values;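 active means B-score of calcium response area above 5 SD of library B-scores, with initial fluorescence ratio within 5 SD of library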
TRPC6 inhibitor: mouse TRPC6 channel inhibition | actives 1.1% (n = 310,000) | HEK293-TRPC6, membrane potential dye, ACh-evoked depolarization; hits give low values | B-score at 10 µM;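 active means B-score under library mean minus 3 SD, initial fluorescence not abnormally high, positive integrated signal ratio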;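 further: B-score derived from integrated fluorescence ratio over the kinetic read; more negative B-score means stronger inhibition of depolarization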
TRPC4 act: opens the mouse TRPC4 cation channel; HEK293 TRPC4beta/mu-opioid, Fluo4 calcium fluorescence; hits give high values; B-score at 10 µM; actives 0.49% (n = 310,000);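 active means B-score above 5 SD of library B-scores, and initial fluorescence ratio not above library mean plus 5 SD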;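 further: positive B-score marks a calcium rise read as TRPC4 activation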
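System – HEK293 cells stably co-expressing mouse TRPC4beta and mu-opioid receptor · Signal – Fluo4 calcium-sensitive dye fluorescence, kinetic, 1 Hz baseline · Benchmarks – buffer (low) and maximal DAMGO (high) · Read-out – B score of integrated fluorescence ratio per well · Incubation – dye loading 45 min room temperature, 110 s kinetic read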
Large screens that a line does not name were inactive.

CCCn1c(N2CCN(C(=O)Nc3ccccc3)CC2)nc2ccccc21	none
CCCOc1ccc(CSC(=N)N)cc1C(=O)OC	TRPC4 act 185
N#Cc1c(NC(=O)C2CC=CCC2C(=O)O)sc2c1CCCCCC2 (centres undefined)	none
Clc1ccc(COc2ccccc2CNCc2cccnc2)cc1	TRPC4 inh -6
CC(=O)Nc1ccc(CC(=O)NCCC(c2ccccc2)c2ccccc2)cc1	none
CN(CC(=O)Nc1ccc(F)cc1)C(=O)COC(=O)c1ccccc1	TRPC4 potent 106
COC(=O)c1sc(-c2ccc(C(C)(C)C)cc2)cc1NC(=O)CSCC(=O)O	TRPC4 inh -6
CCOC(=O)C1(CCOc2ccccc2)CCN(Cc2ccc(CO)o2)CC1	none
CN(CCCNC(=O)c1ccc(/C=N/O)nc1)CCCN(C)Cc1ccccc1	TRPC4 potent 13
CN1C2CCC1CC(NC(=O)c1cc(Cl)cc3[nH]cnc13)C2 (centres undefined)	none
Fc1ccc(NC(=S)NCCc2ccccn2)cc1	TRPC4 act 213
O=C(O)C(Cc1ccccc1)N1C(=O)/C(=C/c2ccccc2)SC1=S (centres undefined)	none
O=C(NC1CCCCC1)N1CCCC(c2nc(-c3cccs3)no2)C1 (centres undefined)	none
CCCn1c(N2CCN(S(=O)(=O)Cc3ccccc3)CC2)nc2ccccc21	TRPC4 potent 22
Cc1ccc2nc(/N=C(\N)NC(=O)NC3CCCCC3)nc(C)c2c1	TRPC4 act 55
CCCc1nc(SC2CCCC2)c2c(=O)n(C)c(=O)n(C)c2n1	TRPC4 inh -5
COc1ccc(CN2CCN(Cc3cccn3-c3ncccn3)CC2CCO)c(C)c1C (centres undefined)	none
O=c1oc2ccc3ccccc3c2cc1-c1nnc(-c2ccccc2)o1	TRPC4 inh -6
CCC1=NN(C(=O)Cc2ccc(OC)c(OC)c2)C(O)(C(F)(F)F)C1 (centres undefined)	none
O=C(COc1ccc(S(=O)(=O)N2CCOCC2)cc1)NCCN1CCOCC1	none
CCOC(=O)C1(CCOc2ccccc2)CCN(Cc2cccn2-c2cccnc2)CC1	TRPC4 act 116
O=C(Nc1ccc2c(c1)CCC2)c1ccc(Cl)nc1	TRPC4 inh -6
COc1ccc(O)c(/C=C(\C#N)C(=O)Nc2ccccn2)c1	none
NS(=O)(=O)c1cccc(NC(=O)Cn2nc(C(=O)O)c3ccccc3c2=O)c1	none
COC(=O)[C@@]12CCCN1[C@H](c1ccc(-c3ccccc3)cc1)[C@@H]1C(=O)N(C)C(=O)[C@@H]12	none
COc1ccccc1C(CNc1ccc(S(=O)(=O)N2CCCC2)cc1[N+](=O)[O-])N(C)C (centres undefined)	none
O=C(CCN1C(=O)/C(=C\c2ccccc2F)SC1=S)N1CCCCC1	none
O=C(O)c1ccn2c(C(=O)c3ccc(Cl)cc3)c(-c3ccccc3)cc2c1	TRPC4 inh -6
COC(=O)NCC(c1cccnc1)N1CCN(c2ccccc2OC)CC1 (centres undefined)	TRPC4 act 69
CCOC(=O)c1cc2c(=O)n3ccccc3nc2n(Cc2ccco2)c1=NC(=O)c1ccccc1OCC	none
O=C(CCCn1c(=O)[nH]c2ccccc2c1=O)NC1CCCCCC1	none
CCOc1ccccc1CN1CCNC(=O)C1CC(=O)N(C)CCc1ccccn1 (centres undefined)	TRPC4 act 153
Cc1cc(C)n2c(nc3ccccc32)c1C(=O)NN	none
COc1ccc(OC)c(S(=O)(=O)N/N=C\c2cn(CC(N)=O)c3ccccc23)c1	none
O=C(Nc1cc([N+](=O)[O-])ccc1N1CCCC1)c1ccccc1	none
Cc1onc(-c2c(F)cccc2Cl)c1C(=O)NC(=S)NCc1cccnc1	none
O=C(CSc1nnc(NC(=O)c2ccc3c(c2)OCO3)s1)NCc1ccco1	TRPC4 potent 11
CN(CC1CCCN(CCc2ccccc2F)C1)C(=O)c1ccoc1 (centres undefined)	none
COC(=O)[C@@]12CCCCN1[C@H](c1ccc(-c3ccc(OC)cc3)cc1)[C@@H]1C(=O)N(C)C(=O)[C@@H]12	TRPC4 potent 13
Cc1ccc(Nc2nc(N)c([N+](=O)[O-])c(N3CCOCC3)n2)cc1	none
CC(C)(C)CC(C)(C)NCC(O)COc1ccc2c(c1)CCC2 (centres undefined)	TRPC4 inh -6
N=C(N)SCc1cn2ccccc2n1	TRPC4 potent 16
CC(NC(=O)c1ccccc1NC(=O)CN1CCc2ccccc2C1)c1ccccc1 (centres undefined)	TRPC4 potent 15
COc1cc(OC)cc(C(=O)Nc2ccc(Nc3ccccc3)cc2)c1	TRPC6 inhibitor -5
O=C(O)c1ccc[n+](Cc2ccc([N+](=O)[O-])cc2)c1	none
CCCN(CCC)CCCNS(=O)(=O)c1ccc2c(c1)oc(=O)n2C	TRPC4 act 56
CCn1c(NCc2ccco2)nc2ccccc21	TRPC4 potent 54
CCOc1cc(O)c(-c2[nH]ncc2-c2nc(C)cs2)cc1CC	TRPC4 potent 20
COC(=O)Cn1c(=O)c2c(nc3n2CCCN3CCc2ccc(OC)c(OC)c2)n(C)c1=O	none
CCOC(=O)N1CCC(NC(=O)c2ccc3c(c2)N=C(C)c2c(C)ccc(C)c2S3)CC1	none
O=C(CCCn1c(=O)[nH]c2ccc(Br)cc2c1=O)NCc1ccc(Cl)cc1	none
CC(=O)c1cccc(N(C(=O)CNC(=O)c2ccco2)C(C(=O)NCC2CCCO2)c2ccccc2)c1 (centres undefined)	TRPC4 potent 11
CCOC(=O)c1cc2c(=O)n3ccccc3nc2n(CCOC)c1=NC(=O)c1ccncc1	none
Cn1nc(-c2ccc(NCCO)c([N+](=O)[O-])c2)c2ccccc2c1=O	none
CC1CCc2c(sc3ncnc(SCC(=O)Nc4ccc(C(=O)O)cc4)c23)C1 (centres undefined)	TRPC4 inh -6
Cc1ccc(NC(=O)CN2CCc3ccccc3C2)cc1F	TRPC4 inh -7
COCCN(C(=S)Nc1ccc(C)cc1C)C(C)c1ccco1 (centres undefined)	none
Cc1ccccc1CN1N=C(/C=C/c2ccccc2)CCC1=O	TRPC4 potent 14
O=C(NC(C1CC1)C1CC1)C1CCC(=O)N(CCCN2CCCC2=O)C1 (centres undefined)	none

Screening data (PubChem)
